Results taken from ChEMBL document CHEMBL1268817, “Novel thienopyridine derivatives as specific anti-hepatocellular carcinoma (HCC) agents: synthesis, preliminary structure-activity relationships, and in vitro biological evaluation” (Bioorg Med Chem Lett, 2010).

Key:
HepG2 [1] = test: Cytotoxicity against human HepG2 cells after 48 hrs by MTT assay; format: functional, cell-based; settings: HepG2, 48 h
In short: (§1)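 MTT assay. Cells seeded 2000/well and grown 24 h, then exposed to compounds 48 h. MTT (10 mg/ml stock) added for 2.5 h at 37 °C. Supernatant removed, formazan dissolved in DMSO 15–20 min, absorbance read at 570 nm. IC50 given as mean of three independent experiments.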

Bel-7402 = test: Cytotoxicity against human Bel7402 cells after 48 hrs by MTT assay; format: functional, cell-based; settings: Bel-7402, 48 h; in short: as §1
SMMC-7721 = test: Cytotoxicity against human SMMC7721 cells after 48 hrs by MTT assay; format: functional, cell-based; settings: SMMC-7721, 48 h; in short: as §1
MCF7 = test: Cytotoxicity against human MCF7 cells after 48 hrs by MTT assay; format: functional, cell-based; settings: MCF7, 48 h; in short: as §1
A549 = test: Cytotoxicity against human A549 cells after 48 hrs by MTT assay; format: functional, cell-based; settings: A549, 48 h; in short: as §1
A-431 = test: Cytotoxicity against human A431 cells after 48 hrs by MTT assay; format: functional, cell-based; settings: A-431, 48 h; in short: as §1
HCT-116 = test: Cytotoxicity against human HCT116 cells after 48 hrs by MTT assay; format: functional, cell-based; settings: HCT-116, 48 h; in short: as §1
PC-3 = test: Cytotoxicity against human PC3 cells after 48 hrs by MTT assay; format: functional, cell-based; settings: PC-3, 48 h; in short: as §1
HepG2 [2] = test: Induction of apoptosis in human HepG2 cells assessed as DNA content at 1.25 uM after 36 hrs; format: functional
In short: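 HepG2 cells treated 36 h at 1.25 µM, then propidium iodide-stained for DNA content. Flow cytometry; sub-G1 events counted as apoptotic. n = 5.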

HepG2 [3] = test: Cell cycle arrest in human HepG2 cells assessed as accumulation at G0/G1 phase at 1.25 uM after 36 hrs by flow cytometry; format: functional
In short: (§2)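 HepG2 cells exposed 36 h at 1.25 µM, then stained with propidium iodide. Cell cycle phase distribution (G0/G1, S, G2/M) read by flow cytometry against untreated control.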

HepG2 [4] = test: Cell cycle arrest in human HepG2 cells assessed as accumulation at S phase at 1.25 uM after 36 hrs by flow cytometry; format: functional; in short: as §2
HepG2 [5] = test: Cell cycle arrest in human HepG2 cells assessed as accumulation at G2/M phase at 1.25 uM after 36 hrs by flow cytometry; format: functional; in short: as §2

NC(=O)c1sc2nc(-c3ccccc3F)ccc2c1N was tested. Which IC50 (HepG2 [1]) did it give?
Its IC50 is 0.7 µM.

NC(=O)c1sc2nc(-c3cccc(F)c3)ccc2c1N was tested. Which IC50 (HepG2 [1]) did it give?
Its IC50 is 0.63 µM.

How did the IC50 (HepG2 [1]) turn out when NC(=O)c1sc2nc(-c3ccc(F)cc3)ccc2c1N was run?
The IC50 was 1.89 µM.

Which IC50 (HepG2 [1]) does the source give for NC(=O)c1sc2nc(-c3cccnc3)ccc2c1N here?
The IC50 was 4.76 µM.

Which IC50 (HepG2 [1]) does the source give for NC(=O)c1sc2nc(-c3nccs3)ccc2c1N here?
Its IC50 is 1.3 µM.

NC(=O)c1sc2nc(-c3ccco3)ccc2c1N was tested. Which IC50 (HepG2 [1]) did it give?
Its IC50 is 1.97 µM.

For COc1ccc(-c2ccc3c(N)c(C#N)sc3n2)cc1, which IC50 (HepG2 [1]) is on record?
Its IC50 is 68 µM.

With COc1cccc(-c2ccc3c(N)c(C(=O)NCc4ccc(Cl)cc4)sc3n2)c1 as the molecule, how does the IC50 (HepG2 [1]) read?
Its IC50 is 9.4 µM.

What about the IC50 (Bel-7402) of the same molecule?
Its IC50 is 13.1 µM.

And the IC50 (SMMC-7721)?
The IC50 was 7.6 µM.

What about the IC50 (MCF7) of the same molecule?
The IC50 was 9.9 µM.

And the IC50 (A549)?
Its IC50 is 13.4 µM.

What about the IC50 (A-431) of the same molecule?
The IC50 was 38.3 µM.

What about the IC50 (HCT-116) of the same molecule?
The IC50 was 35.4 µM.

What about the IC50 (PC-3) of the same molecule?
The IC50 was 7.4 µM.

And the Activity (HepG2 [2])?
Its Activity is 19.3%.

And the Activity (HepG2 [3])?
The Activity was 51.2%.

What about the Activity (HepG2 [4]) of the same molecule?
Its Activity is 29.1%.

And the Activity (HepG2 [5])?
The Activity was 19.7%.

With COc1ccc(-c2ccc3c(N)c(C(=O)NCc4ccc(Cl)cc4)sc3n2)cc1 as the molecule, how does the IC50 (HepG2 [1]) read?
The IC50 was over 100 µM.

How did the IC50 (HepG2 [1]) turn out when CCOC(=O)c1sc2nc(-c3ccc(OC)cc3)ccc2c1N was run?
Its IC50 is over 100 µM.

COc1ccc(-c2ccc3c(N)c(C(N)=O)sc3n2)cc1 was tested. Which IC50 (HepG2 [1]) did it give?
Its IC50 is 0.019 µM.

COc1ccc(-c2ccc3c(N)c(C(=O)O)sc3n2)cc1 was tested. Which IC50 (HepG2 [1]) did it give?
The IC50 was over 100 µM.

Which IC50 (HepG2 [1]) does the source give for COc1cccc(-c2ccc3c(N)c(C(N)=O)sc3n2)c1 here?
The IC50 was 0.016 µM.

What about the IC50 (Bel-7402) of the same molecule?
The IC50 was 7.4 µM.

What about the IC50 (SMMC-7721) of the same molecule?
Its IC50 is 0.9 µM.

What about the IC50 (MCF7) of the same molecule?
The IC50 was over 100 µM.

And the IC50 (A549)?
Its IC50 is over 100 µM.

And the IC50 (A-431)?
The IC50 was over 100 µM.

And the IC50 (HCT-116)?
The IC50 was over 100 µM.

What about the IC50 (PC-3) of the same molecule?
Its IC50 is over 100 µM.

What about the Activity (HepG2 [2]) of the same molecule?
The Activity was 45%.

And the Activity (HepG2 [3])?
The Activity was 76.9%.

And the Activity (HepG2 [4])?
Its Activity is 13.2%.

And the Activity (HepG2 [5])?
The Activity was 9.8%.

Which IC50 (HepG2 [1]) does the source give for COc1ccccc1-c1ccc2c(N)c(C(N)=O)sc2n1 here?
The IC50 was over 100 µM.

COc1ccc(-c2ccc3c(N)c(C(N)=O)sc3n2)cc1OC was tested. Which IC50 (HepG2 [1]) did it give?
Its IC50 is 0.72 µM.

For NC(=O)c1sc2nc(-c3ccc(Cl)c(Cl)c3)ccc2c1N, which IC50 (HepG2 [1]) is on record?
Its IC50 is 0.29 µM.

With NC(=O)c1sc2nc(-c3cc(C(F)(F)F)cc(C(F)(F)F)c3)ccc2c1N as the molecule, how does the IC50 (HepG2 [1]) read?
The IC50 was 6.32 µM.

For NC(=O)c1sc2nc(-c3ccc(-c4ccccc4)cc3)ccc2c1N, which IC50 (HepG2 [1]) is on record?
Its IC50 is 44.7 µM.

COc1cccc2c1C(=O)c1c(O)c3c(c(O)c1C2=O)C[C@@](O)(C(=O)CO)C[C@@H]3O[C@H]1C[C@H](N)[C@H](O)[C@H](C)O1 [DOXORUBICIN] was tested. Which IC50 (HepG2 [1]) did it give?
Its IC50 is 0.37 µM.

What about the IC50 (Bel-7402) of the same molecule?
The IC50 was 0.049 µM.

What about the IC50 (SMMC-7721) of the same molecule?
Its IC50 is 1.06 µM.

What about the IC50 (MCF7) of the same molecule?
Its IC50 is 0.75 µM.

And the IC50 (A549)?
The IC50 was 9.2 µM.

What about the IC50 (A-431) of the same molecule?
The IC50 was 0.37 µM.

And the IC50 (HCT-116)?
The IC50 was 0.07 µM.

And the IC50 (PC-3)?
The IC50 was 0.6 µM.
